The source made the active and inactive calls. The rule behind the calls is not given here.
What was measured:
MDA-MB-231 = test: Antiproliferative activity against human MDA-MB-231 cells after 48 hrs by MTT assay; type: functional, cell-based; conditions: MDA-MB-231, 48 h
In short: (§1)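 MTT viability assay. HL-60 and Raji were grown in RPMI-1640 and MCF7/MDA-MB-231 in DMEM, all with 10% FBS, at 37 °C under 5% CO₂. Cells were seeded at 10,000/well, held overnight in 1% FBS medium, then exposed 48 h to 0.1–125 µM. Solvent control was 0.1% DMSO. MTT was 0.5 mg/mL for 4 h, formazan was dissolved in DMSO, and absorbance read at 570 nm. Quadruplicates; IC50 taken from concentration–response curves.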

Tubulin = Tubulin (Bos taurus, UniProt Q6B856+Q862L2+Q862F3); test: Inhibition of bovine brain tubulin polymerization after 20 mins by spectrophotometry
Tubulin (Bos taurus) [1] = target: T1, Tubulin (Bos taurus) (UniProt Q6B856+Q862L2+Q862F3); test: Displacement of [3H]colchicine from bovine brain tubulin at 50 uM after 10 mins by liquid scintillation counting
In short: (§2)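 [³H]colchicine binding in 0.1 mL. Bovine brain tubulin 1.0 µM, [³H]colchicine 5.0 µM, 1.0 M glutamate, 5% DMSO, inhibitor at 5 or 50 µM; 10 min at 37 °C. Reactions were stopped with ice-cold water and filtered through two stacked DEAE-cellulose filters, which were washed with cold water. Bound label was counted by liquid scintillation.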

Raji = test: Antiproliferative activity against human Raji cells after 48 hrs by MTT assay; type: functional, cell-based; in short: as §1
HeLa [2] = test: Antiproliferative activity against human HeLa cells after 48 hrs by MTT assay; type: functional, cell-based
MCF7 = test: Antiproliferative activity against human MCF7 cells after 48 hrs by MTT assay; type: functional, cell-based; conditions: MCF7, 48 h; in short: as §1
HL-60 [3] = test: Antiproliferative activity against human HL60 cells after 48 hrs by MTT assay; type: functional, cell-based; conditions: HL-60, 48 h; in short: as §1
HL-60 [4] = test: Cell cycle arrest in human HL60 cells assessed as decrease in accumulation at S phase at 0 to 30 uM for 24 hrs by flow cytometry; type: functional, cell-based
In short: (§3)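 DNA-content flow cytometry. 5×10⁵ HeLa or HL-60 cells were treated 24 h at a range of concentrations. Cells were fixed in ice-cold 70% ethanol, lysed in buffer with RNase A and 0.1% Triton X-100, and stained with PI. Phase distribution was taken from DNA histograms. Means of three independent experiments.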

HL-60 [5] = test: Induction of apoptosis in human HL60 cells assessed as increase in cleaved caspase-3 level at 1 to 10 uM after 24 to 48 hrs by western blot analysis; type: functional, cell-based
In short: (§4)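 Western blot on HL-60 cells exposed for the indicated times. Lysates were cleared at 15000 × g, 4 °C; 20 µg protein was run on 7.5–15% SDS-PAGE and transferred to PVDF. Blocking in 5% BSA for 2 h, then caspase-3 and PARP antibodies overnight at 4 °C and peroxidase secondary for 60 min. ECL detection; β-actin reprobe as loading control.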

HL-60 [6] = test: Induction of apoptosis in human HL60 cells assessed as increase in cleaved PARP level at 1 to 10 uM after 24 to 48 hrs by western blot analysis; type: functional, cell-based; in short: as §4
HL-60 [7] = test: Induction of apoptosis in human HL60 cells assessed as increase in number of late apoptotic cells for 24 and 48 hrs by annexin-V/propidium-iodide staining based flow cytometry; type: functional, cell-based
In short: (§5)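 Annexin-V-FITC/PI double staining with flow cytometry on HL-60 and HeLa cells after 24 or 48 h of treatment. Excitation 488 nm; emission 525 nm (FITC) and 585 nm (PI). Early apoptotic cells scored as annexin-V+/PI−, late apoptotic as annexin-V+/PI+. Means of three independent experiments.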

HeLa [8] = test: Cell cycle arrest in human HeLa cells assessed as decrease in accumulation at S phase at 0 to 30 uM for 24 hrs by flow cytometry; type: functional, cell-based; in short: as §3
HeLa [9] = test: Cell cycle arrest in human HeLa cells assessed as increase in accumulation at G2/M phase at 10 uM for 24 hrs by flow cytometry; type: functional; conditions: in the assay text read “at 15 to 30 uM” for “at 10 uM”; in short: as §3
HeLa [10] = test: Induction of apoptosis in human HeLa cells assessed as increase in number of early apoptotic cells at 1 and 10 uM hrs by annexin-V/propidium-iodide staining based flow cytometry; type: functional, cell-based; conditions: TDE = time-dependent effect; in short: as §5
HL-60 [11] = test: Cell cycle arrest in human HL60 cells assessed as increase in accumulation at G2/M phase at 10 uM for 24 hrs by flow cytometry; type: functional; conditions: in the assay text read “at 15 to 30 uM” for “at 10 uM”; in short: as §3
HL-60 [12] = test: Induction of apoptosis in human HL60 cells assessed as increase in number of early apoptotic cells at 1 and 10 uM by annexin-V/propidium-iodide staining based flow cytometry; type: functional, cell-based; conditions: TDE = time-dependent effect; in short: as §5
HeLa [13] = test: Cell cycle arrest in human HeLa cells assessed as increase in accumulation at G2/M phase for 24 hrs by flow cytometry; type: functional, cell-based; in short: as §3
HL-60 [14] = test: Induction of apoptosis in human HL60 cells assessed as increase in number of late apoptotic cells at 1 and 10 uM by annexin-V/propidium-iodide staining based flow cytometry; type: functional, cell-based; conditions: TDE = time-dependent effect; in short: as §5
HL-60 [15] = test: Cell cycle arrest in human HL60 cells assessed as increase in accumulation at G2/M phase for 24 hrs by flow cytometry; type: functional, cell-based; in short: as §3
HL-60 [16] = test: Induction of apoptosis in human HL60 cells assessed as increase in number of early apoptotic cells for 24 and 48 hrs by annexin-V/propidium-iodide staining based flow cytometry; type: functional, cell-based; in short: as §5
Tubulin (Bos taurus) [17] = target: T1, Tubulin (Bos taurus); test: Displacement of [3H]colchicine from bovine brain tubulin at 5 uM after 10 mins by liquid scintillation counting; in short: as §2
HL-60 [18] = test: Cell cycle arrest in human HL60 cells assessed as decrease in accumulation at G1 phase at 0 to 30 uM for 24 hrs by flow cytometry; type: functional, cell-based; in short: as §3
HeLa [19] = test: Induction of apoptosis in human HeLa cells assessed as increase in number of late apoptotic cells at 1 and 10 uM hrs by annexin-V/propidium-iodide staining based flow cytometry; type: functional, cell-based; conditions: TDE = time-dependent effect; in short: as §5
HeLa [20] = test: Induction of apoptosis in human HeLa cells assessed as increase in number of late apoptotic cells for 24 and 48 hrs by annexin-V/propidium-iodide staining based flow cytometry; type: functional, cell-based; in short: as §5
HeLa [21] = test: Cell cycle arrest in human HeLa cells assessed as decrease in accumulation at G1 phase at 0 to 30 uM for 24 hrs by flow cytometry; type: functional, cell-based; in short: as §3
HeLa [22] = test: Induction of apoptosis in human HeLa cells assessed as increase in number of early apoptotic cells for 24 and 48 hrs by annexin-V/propidium-iodide staining based flow cytometry; type: functional, cell-based; in short: as §5

Compound	IC50 (MDA-MB-231)	IC50 (Tubulin)	inhibition (Tubulin (Bos taurus) [1])	IC50 (Raji)	IC50 (HeLa [2])	IC50 (MCF7)	IC50 (HL-60 [3])	other results
COc1ccc(NC(=O)/C=C/c2c[nH]c3ccccc23)cc1OC	> 100 µM	> 40 µM	11%	10.3 µM	31.4 µM	> 100 µM	6.2 µM	
COc1cc(CNC(=O)/C=C/c2c[nH]c3ccccc23)ccc1O	> 100 µM	> 40 µM	14%	33.1 µM	> 100 µM	> 100 µM	> 100 µM	
COc1cccc(CNC(=O)/C=C/c2c[nH]c3ccccc23)c1OC	> 100 µM	> 40 µM	12%	> 100 µM	36.5 µM	> 100 µM	> 100 µM	
COc1ccc(CNC(=O)/C=C/c2c[nH]c3ccccc23)cc1OC	> 100 µM	> 40 µM	13%	> 100 µM	> 100 µM	> 100 µM	> 100 µM	
COc1ccc(CNC(=O)/C=C/c2c[nH]c3ccccc23)c(OC)c1	> 100 µM	> 40 µM		> 100 µM	> 100 µM	> 100 µM	> 100 µM	
COc1ccc(OC)c(NC(=O)/C=C/c2c[nH]c3ccccc23)c1	> 100 µM	> 40 µM	15%	22.9 µM	> 100 µM	> 100 µM	10.1 µM	
COc1ccc(OC)c(CNC(=O)/C=C/c2c[nH]c3ccccc23)c1	> 100 µM	> 40 µM	23%	> 100 µM	> 100 µM	> 100 µM	> 100 µM	
COc1cc(OC)c(NC(=O)/C=C/c2c[nH]c3ccccc23)c(OC)c1	> 100 µM	> 40 µM	11%	> 100 µM	> 100 µM	> 100 µM	> 100 µM	
COc1cc(NC(=O)/C=C/c2c[nH]c3ccccc23)cc(OC)c1OC	> 100 µM	17 µM	50%	9.5 µM	23.7 µM	36.3 µM	5.1 µM	Activity (HL-60 [4]): Active; Activity (HL-60 [5]): Active; Activity (HL-60 [6]): Active; Activity (HL-60 [7]): Dose-dependent effect; Activity (HeLa [8]): Active; Activity (HeLa [9]): > 80%; Activity (HeLa [10]): tde; Activity (HL-60 [11]): 60%; Activity (HL-60 [12]): tde; Activity (HeLa [13]): Dose-dependent effect; Activity (HL-60 [14]): tde; Activity (HL-60 [15]): Dose-dependent effect; Activity (HL-60 [16]): Dose-dependent effect; inhibition (Tubulin (Bos taurus) [17]): 11%; Activity (HL-60 [18]): Active; Activity (HeLa [19]): tde; Activity (HeLa [20]): Dose-dependent effect; Activity (HeLa [21]): Active; Activity (HeLa [22]): Dose-dependent effect
COc1cc(NC(=O)/C=C/c2c[nH]c3ccccc23)cc(OC)c1	> 100 µM	> 40 µM	26%	9.3 µM	> 100 µM	> 100 µM	7.1 µM	
COc1ccc(NC(=O)/C=C/c2c[nH]c3ccccc23)c(OC)c1	> 100 µM	> 40 µM	13%	22.6 µM	> 100 µM	> 100 µM	17.8 µM	

Source: ChEMBL document CHEMBL3286133, “Synthesis, biological evaluation and molecular docking studies of trans-indole-3-acrylamide derivatives, a new class of tubulin polymerization inhibitors” (Bioorg Med Chem, 2014)
